In article PMC11056977 (Journal of Medicinal Chemistry, 2024):
Ends that are not written are not given here.

What was measured:
[1] = test system: c-Myc, N-myc, CCND1 expression in MCF7 cells; assay: RT-qPCR and immunoblotting of BRD4/JMJD6 target genes, MCF7 cells; format: cell-based; conditions: 10 μM 6 h in cells; xenograft tumor samples; RT-qPCR
[2] = test system: tamoxifen-resistant T47D cells; assay: Cell proliferation and colony formation, tamoxifen-resistant T47D; format: cell-based; conditions: peptide inhibitors 10 μM, tamoxifen 3 μM, cell proliferation and colony formation assay
Method in brief: (§1)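 Resistant lines (MCF7 in DMEM; T47D in RPMI-1640; 10% FBS, 37 °C, 5% CO2) given peptide inhibitor 10 μM and tamoxifen 3 μM, alone or combined. Proliferation: 2 × 10^3 cells/well for the days indicated, then tetrazolium (CellTiter 96 Aqueous One) reagent for 1 h at 37 °C and absorbance at 490 nm. Colonies: 1 × 10^3 cells/well for 2 weeks, crystal violet stain dissolved in 10% acetic acid, read at 590 nm.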

[3] = test system: tamoxifen-resistant MCF7 cells; assay: Cell proliferation and colony formation, tamoxifen-resistant MCF7; format: cell-based; conditions: peptide inhibitors 10 μM, tamoxifen 3 μM, cell proliferation and colony formation assay
Method in brief: as §1

[4] = test system: MDA-MB-231 cell-derived xenografts; assay: MDA-MB-231 cell-derived xenograft mouse model; format: in vivo, BALB/c nude mice; conditions: tumor samples, 25 mg/kg ip every 2 days
Method in brief: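 Female BALB/c nude mice (4–6 weeks) were implanted subcutaneously with 5 × 10^6 MDA-MB-231 cells in PBS and randomized at ~50 mm3. Peptide in normal saline was given at 25 mg/kg i.p. every 2 days. Tumours were analysed by RT-qPCR for c-Myc, N-myc and CCND1 (three biological repeats).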

[5] = test system: c-Myc, N-myc, CCND1 expression in MDA-MB-231 cells; assay: RT-qPCR and immunoblotting of BRD4/JMJD6 target genes, MDA-MB-231 cells; format: cell-based; conditions: 10 μM 6 h in cells; xenograft tumor samples; RT-qPCR
[6] = test system: MCF7 cell-derived xenografts; assay: MCF7 cell-derived xenograft mouse model; format: in vivo, BALB/c nude mice; conditions: tumor samples, 25 mg/kg ip every 2 days
Method in brief: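 Female BALB/c nude mice (4–6 weeks) implanted subcutaneously with 5 × 10^6 MCF7 cells in PBS, with estrogen (E2, 10–2 M) brushed on every 2 days. Randomized at ~50 mm3 tumor volume. Test peptide was given in normal saline, 25 mg/kg i.p., every 2 days. Tumor lysates (Tris-HCl pH 7.4, NaCl, EDTA, 1% Triton X-100) were immunoblotted after 10% SDS-PAGE.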

BRD4 = assay: Immunoblotting of BRD4 protein; format: cell-based; conditions: MCF7 cells, MZ1 1 μM, 24 h, compared with TAT-PiET-PROTAC 10 μM

| Compound | mRNA levels of BRD4 or JMJD6, MCF7 (culture cells or xenografts) [1] | sensitivity of tamoxifen-resistant T47D cells to tamoxifen [2] | resensitization of tamoxifen-resistant MCF7 cells to tamoxifen [3] | c-Myc, N-myc, and CCND1 mRNA and protein levels in MDA-MB-231 cell-derived xenografts [4] | degradation of BRD4 and JMJD6 in MDA-MB-231 cell-derived xenografts ([4]; immunoblot) | mRNA levels of BRD4 or JMJD6, MDA-MB-231 (culture cells or xenografts) [5] | c-Myc, N-myc, and CCND1 mRNA and protein levels in MCF7 cell-derived xenografts [6] | degradation of BRD4 and JMJD6 in MCF7 cell-derived xenografts ([6]; immunoblot) | degradation of full-length BRD4 protein (BRD4) |
| --- | --- | --- | --- | --- | --- | --- | --- | --- | --- |
| TAT-PiET-PROTAC: PROTAC-modified TAT-PiET: VHL ligand peptide joined by AHX to the C-terminus (YGRKKRRQRRRRNQKFKCGE; not fully specified (C-terminus)) | did not affect | became sensitive to tamoxifen | resensitized | significant decrease | induced the degradation of BRD4 and JMJD6 in xenografts | did not affect | significant decrease | induced the degradation of BRD4 and JMJD6 in xenografts |  |
| YGRKKRRQRRRRNQKFKCGE [TAT-PiET] | did not affect | became sensitive to tamoxifen | resensitized | significant decrease |  | did not affect | significant decrease |  |  |
| Cc1ncsc1-c1ccc(CNC(=O)[C@@H]2C[C@@H](O)CN2C(=O)[C@@H](NC(=O)COCCOCCOCCNC(=O)C[C@@H]2N=C(c3ccc(Cl)cc3)c3c(sc(C)c3C)-n3c(C)nnc32)C(C)(C)C)cc1 [MZ1] |  |  |  |  |  |  |  |  | induced the degradation of full-length BRD4 protein as effectively as TAT-PiET-PROTAC (10 μM) |
